Test [1] addresses cAMP-dependent protein kinase catalytic subunit beta (Homo sapiens) (UniProt P22694). Nature of the test: Inhibition of biotinylated ligand binding to wild-type human full length PKAC-beta (M1 to F351 residues) expressed in bacterial expression system at 50 nM measured after 1 hr by kinomescan assay relative to control.
In a further test the test system is NRK. Nature of the test: cells. The settings on record: Rattus norvegicus, 48 h.
The target in test [2] is BMP-2-inducible protein kinase (Homo sapiens) (UniProt Q9NSY1). Nature of the test: Inhibition of biotinylated ligand binding to wild-type human partial length BIKE (S34 to N329 residues) expressed in bacterial expression system at 50 nM measured after 1 hr by kinomescan assay relative to control. In a few lines:
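Kinase-tagged T7 phage was grown in an E. coli BL21-derived host at 32 °C until lysis, and the lysate was clarified. Kinase was bound to streptavidin beads carrying a biotinylated ligand, with test compound at 50 nM (final DMSO), in binding buffer for 1 h at rt. Bound kinase was eluted and quantified by qPCR. Result is POC relative to the DMSO (100%) and control-compound (0%) references.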

Each structure is given as a SMILES string.

A word on the inhibition: it is the drop in the measured response relative to a control, in per cent. A higher inhibition goes with strong suppression. A word on the EC50: it is the concentration that produces a half-maximal response. Lower therefore signals higher potency in that assay.

Sequence of BMP-2-inducible protein kinase (Homo sapiens) (Q9NSY1 whole entry, looked up, the tested form may be a part): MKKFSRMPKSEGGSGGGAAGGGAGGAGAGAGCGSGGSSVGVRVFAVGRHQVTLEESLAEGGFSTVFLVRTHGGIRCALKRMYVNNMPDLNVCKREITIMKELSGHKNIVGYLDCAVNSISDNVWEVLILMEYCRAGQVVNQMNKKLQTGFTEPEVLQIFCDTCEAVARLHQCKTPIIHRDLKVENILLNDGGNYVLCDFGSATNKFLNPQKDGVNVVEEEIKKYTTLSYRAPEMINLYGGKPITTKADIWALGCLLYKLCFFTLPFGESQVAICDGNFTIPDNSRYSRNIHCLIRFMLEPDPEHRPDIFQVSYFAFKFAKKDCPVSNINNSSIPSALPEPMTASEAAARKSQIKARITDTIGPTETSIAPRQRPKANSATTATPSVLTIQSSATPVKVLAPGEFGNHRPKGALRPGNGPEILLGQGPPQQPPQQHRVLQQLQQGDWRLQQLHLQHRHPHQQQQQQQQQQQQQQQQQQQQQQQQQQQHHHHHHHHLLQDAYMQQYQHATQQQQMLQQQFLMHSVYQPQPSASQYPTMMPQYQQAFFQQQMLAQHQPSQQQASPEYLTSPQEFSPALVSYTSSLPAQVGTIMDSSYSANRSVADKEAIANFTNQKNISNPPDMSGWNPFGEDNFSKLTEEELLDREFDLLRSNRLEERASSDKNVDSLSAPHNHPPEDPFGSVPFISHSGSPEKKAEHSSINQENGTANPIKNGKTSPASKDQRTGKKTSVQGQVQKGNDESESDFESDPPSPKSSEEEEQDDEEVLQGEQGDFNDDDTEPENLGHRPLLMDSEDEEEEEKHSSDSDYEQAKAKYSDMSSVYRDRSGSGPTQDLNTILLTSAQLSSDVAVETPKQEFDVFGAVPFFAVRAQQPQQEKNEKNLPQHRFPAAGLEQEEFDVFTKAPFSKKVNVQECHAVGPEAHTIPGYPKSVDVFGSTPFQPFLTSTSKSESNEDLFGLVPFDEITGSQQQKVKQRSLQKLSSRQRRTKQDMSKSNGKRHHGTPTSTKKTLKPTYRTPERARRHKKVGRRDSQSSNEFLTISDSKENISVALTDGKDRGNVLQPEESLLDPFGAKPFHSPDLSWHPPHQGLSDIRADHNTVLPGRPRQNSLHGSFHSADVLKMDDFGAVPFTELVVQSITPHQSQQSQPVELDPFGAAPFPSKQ

On to `CN(C)[C@@H]1CC[C@@]2(C)[C@@H](CC[C@@H]3[C@@H]2CC[C@]2(C)C(c4cccc5cnccc45)=CC[C@@H]32)C1`, for which the inhibition in test [1] and in test [2] was more than 80% throughout. This molecule also returned an EC50 with NRK of 16.2 µM.

The values above are taken from ChEMBL document CHEMBL4619723, “New CDK8 inhibitors as potential anti-leukemic agents - Design, synthesis and biological evaluation” (Bioorg Med Chem, 2020).
